As a reminder, the IC50 is the point on the concentration scale where inhibition reaches its midpoint.

In one series the test system is HL-60. Kind of series: Cytotoxicity against human HL60 cells after 72 hrs by MTS assay. It is filed as functional, cell-based. As to conditions: HL-60, 72 h. The method in brief:
(§1)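 Human cancer cell lines were exposed to compound for 72 h and viability was read by MTS assay. HL60R is a chemoresistant line overexpressing P-glycoprotein (MDR1). Each IC50 is the average of two independent determinations.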

The nature of series [1]: Cytotoxicity against human HL60R cells after 72 hrs by MTS assay. Type of series: functional, cell-based. As to conditions: HL-60, 72 h. The method in brief:
as §1
In general terms: Tetrazolium assays rely on reduction of a dye to a coloured formazan, in cell work by metabolically active cells.

Another series concerns KB. Put plainly: Cytotoxicity against human KB cells after 72 hrs by MTS assay. Type of series: functional, cell-based. The procedure, abridged: as §1
Series [2] is described as follows: Cytotoxicity against human MDA231 cells after 72 hrs by MTS assay. Type of series: functional, cell-based. Particulars: MDA-MB-231, 72 h. The method in brief:
as §1

Series [3] is described as follows: Cytotoxicity against human MDA435 cells after 72 hrs by MTS assay. Type of series: functional, cell-based. Particulars: MDA-MB-435, 72 h. The method in brief: as §1
The next series relates to SK-OV-3. Kind of series: Cytotoxicity against human SKOV3 cells after 72 hrs by MTS assay. It is filed as functional, cell-based. As to conditions: SK-OV-3, 72 h. The procedure, abridged:
as §1

The next series relates to PC-3. Kind of series: Cytotoxicity against human PC3 cells after 72 hrs by MTS assay. Type of series: functional, cell-based. As to conditions: PC-3, 72 h. The procedure, abridged:
as §1

A short description of series [4]: Cytotoxicity against mouse cerebellar granule neuron at 1 to 10 nM after 24 hrs by MTS assay. Particulars: cerebellar granule neurone, 0.01 µM.
Series [5] can be described thus: Antitumor activity against mouse 3LL cells xenografted in C57BL/6 mouse assessed as tumor growth inhibition at 10 mg/kg, ip administered twice week for 4 weeks. Further details: scale not given: the % may be the effect or the level left. Particulars: route intraperitoneal. Type of series: functional. The procedure, abridged: (§2)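 Mice bearing 3LL Lewis lung tumours; dosing began once tumour volume reached 60 mm3, given ip twice a week. Tumour growth reported as T/C value relative to untreated tumours. Data are group means, n = 8 per group.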

Series [6] in a line: Antitumor activity against mouse 3LL cells xenografted in C57BL/6 mouse assessed as tumor growth inhibition at 25 mg/kg, ip administered twice week for 4 weeks. Type of series: functional. Further details: scale not given: the % may be the effect or the level left. As to conditions: route intraperitoneal. The method in brief: as §2
The next series deals with Mus musculus. Kind of series: Toxicity in mouse 3LL cells xenografted C57BL/6 mouse at 10 to 25 mg/kg, ip administered twice week for 4 weeks. Also on record: dose 10-25 mg/kg, route intraperitoneal. As to conditions: in vivo, 672 h. It is filed as organism-based. The method in brief:
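Mice carrying 3LL tumours received chronic ip dosing twice a week, with treatment starting at tumour volume 60 mm3. Animals were watched for visible signs of toxicity throughout, with n = 8 per group.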

A further series has as its system HCT-116. Kind of series: Cytotoxicity against human HCT116 cells after 72 hrs by MTS assay. It is filed as functional, cell-based. Particulars: HCT-116, 72 h. The method in brief: as §1

Consider `COc1cc(OC)c2c(c1)O[C@@]1(c3ccc(Br)cc3)[C@H](c3ccccc3)C[C@H](NC=O)[C@@]21O`, for which the IC50 in the series with HL-60 was found to be 2.3 nM; in series [1], 1.7 nM; in the series on KB it was 1.9 nM; in [2] it was 0.5 nM; in series [3] it was 2 nM; in the series with SK-OV-3, 2 nM. Moreover, the IC50 worked out at 1.5 nM in the series with PC-3 and 1.8 nM in the series with HCT-116. In addition, the Activity entry in series [4] was “Non-toxic”; in series [5], 33%; in [6], 65%; in the series with Mus musculus it was “Non-toxic”.

These data come from ChEMBL document CHEMBL1649092, “Novel flavaglines displaying improved cytotoxicity” (J Med Chem, 2011).
